Laboratory results: ChEMBL document CHEMBL1144171, “Novel hypoglycemic dihydropyridones serendipitously discovered from O- versus C-alkylation in the synthesis of VMAT2 antagonists” (Bioorg Med Chem Lett, 2008)
The source made the active and inactive calls. The rule behind the calls is not given here.

Tests used:
[1] = tested on: Rattus norvegicus; experiment: Hypoglycemic activity in fasted Lewis rat at 2 mg/kg, iv administered 30 mins prior to glucose stimulation measured after 120 mins by glucose tolerance test; format: functional, organism-based; parameters: dose 2 mg/kg
How it was run: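 Lewis rats fasted 6 h received drug iv at −30 min (2mg/kg), then glucose 2g/kg ip at 0 min; blood glucose followed 120 min. AUC IPGTT by trapezoidal rule, SEM (n=5); drug versus vehicle compared by Student's t test.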

[2] = tested on: Rattus norvegicus; experiment: Toxicity in Lewis rat assessed as tonic seizure at 2 mg/kg; format: organism-based; parameters: dose 2 mg/kg; conditions: in vivo
[3] = molecular target: Dipeptidyl peptidase 4 (Homo sapiens) (UniProt P27487); experiment: Inhibition of DPP4 upto 10 uM
Chain of Dipeptidyl peptidase 4 (Homo sapiens) (P27487 whole entry, looked up): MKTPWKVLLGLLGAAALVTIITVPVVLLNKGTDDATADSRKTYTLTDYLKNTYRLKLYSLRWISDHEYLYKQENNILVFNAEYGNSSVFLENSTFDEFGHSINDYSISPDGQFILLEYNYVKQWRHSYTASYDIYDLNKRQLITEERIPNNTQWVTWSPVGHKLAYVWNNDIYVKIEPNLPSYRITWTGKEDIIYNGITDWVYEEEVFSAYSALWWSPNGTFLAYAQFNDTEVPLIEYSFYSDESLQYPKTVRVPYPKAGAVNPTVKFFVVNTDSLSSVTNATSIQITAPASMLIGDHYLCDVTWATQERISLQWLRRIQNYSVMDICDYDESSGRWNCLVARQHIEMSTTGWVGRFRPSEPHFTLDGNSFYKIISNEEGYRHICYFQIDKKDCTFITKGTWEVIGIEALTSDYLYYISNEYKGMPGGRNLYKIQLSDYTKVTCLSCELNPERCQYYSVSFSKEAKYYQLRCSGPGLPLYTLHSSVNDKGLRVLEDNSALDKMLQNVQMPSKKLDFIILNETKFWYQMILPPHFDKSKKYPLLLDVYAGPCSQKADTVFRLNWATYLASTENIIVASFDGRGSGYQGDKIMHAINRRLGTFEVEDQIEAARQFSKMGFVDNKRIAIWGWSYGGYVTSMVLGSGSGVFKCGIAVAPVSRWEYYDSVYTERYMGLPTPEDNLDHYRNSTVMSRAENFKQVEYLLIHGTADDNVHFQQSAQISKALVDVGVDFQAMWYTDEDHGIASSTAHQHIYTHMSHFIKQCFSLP

Activity [3]	SMILES	Activity [1]	Activity [2]
	COc1cc2c(cc1OC)[C@@H]1C[C@H](O)[C@@H](CC(C)C)CN1CC2	Active	Toxic
	COc1ccc(-c2cc(OCC(C)C)cc(=O)[nH]2)cc1OC	inactive	
	COc1ccc(C2CC(O)C(CC(C)C)CN2)cc1OC (stereo not drawn)	Active	
	COC1=CC(=O)N2CCc3cc(OC)c(OC)cc3C2C1 (stereo not drawn)	Active	
	COc1ccc(C2CC(=O)CC(=O)N2)cc1OC (stereo not drawn)	inactive	
inactive	COc1ccc(C2CC(OCC(C)C)=CC(=O)N2)cc1OC (stereo not drawn)	Active	Non-toxic
	COC1=CC(=O)OC(c2ccc(OC)c(OC)c2)C1 (stereo not drawn)	inactive	
	COc1ccc(C2CC(OCC(C)C)=CC(=O)O2)cc1OC (stereo not drawn)	inactive	
	COc1cc2c(cc1OC)C1CC(=O)C(CC(C)C)CN1CC2 (stereo not drawn) [TETRABENAZINE]		Toxic
	COc1cc2c(cc1OC)C1CC(OCC(C)C)=CC(=O)N1CC2 (stereo not drawn)	Active	
